# Activity calls are given as the source filed them. The calls are words filed in the database; no cut-off is given here.
# How the values were obtained:
# Staphylococcus aureus [1] = experiment: Antimicrobial activity against methicillin-resistant Staphylococcus aureus BK2464 assessed as concentration required for bacterial subpopulation growth; assay type: functional
# Outline: (§1)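 Etest (manufacturer's method) and population analysis: overnight cultures serially diluted and plated on TSA with increasing oxacillin or BPR, CFU counted after 48 h at 37°C. Colonies from subpopulations growing at high oxacillin or BPR were picked, restreaked on antibiotic-free TSA for three passages, then retested by population analysis.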
# [2] = target: T1, Penicillin-binding protein 4 (Staphylococcus aureus (strain COL)) (UniProt A0A0H2WY27); experiment: Displacement of benzyl-[14C]penicillin from Staphylococcus aureus PBP4 by in vitro competitive assay; conditions: Staphylococcus aureus subsp. aureus COL
# T1 sequence (whole entry): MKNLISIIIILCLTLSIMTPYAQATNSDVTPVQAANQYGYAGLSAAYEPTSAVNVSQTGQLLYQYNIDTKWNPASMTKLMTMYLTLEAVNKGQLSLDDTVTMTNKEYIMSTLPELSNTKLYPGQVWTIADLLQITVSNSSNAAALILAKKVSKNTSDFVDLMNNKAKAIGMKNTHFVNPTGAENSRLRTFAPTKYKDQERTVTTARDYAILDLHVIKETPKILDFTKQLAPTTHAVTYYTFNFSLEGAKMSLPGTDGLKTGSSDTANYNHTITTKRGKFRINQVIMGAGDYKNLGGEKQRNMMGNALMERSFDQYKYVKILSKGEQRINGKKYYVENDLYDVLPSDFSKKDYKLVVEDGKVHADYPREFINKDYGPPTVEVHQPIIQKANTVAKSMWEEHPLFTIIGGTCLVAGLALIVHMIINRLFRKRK
# Outline: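 Membranes came from late-exponential cells of RU130, a PBP 2 insertional mutant of COL. Samples of 150 µg protein were preincubated with increasing drug concentrations for 10 min at 30°C, then labeled with benzyl[14C]penicillin at 20 µg/ml for 10 min at 37°C. The reaction was stopped with excess unlabeled benzylpenicillin in SDS. Read-out was SDS-PAGE with phosphor-screen exposure for 2 weeks.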
# [3] = target: T2, MecA (Staphylococcus aureus) (UniProt Q7DHH4); experiment: Inhibition of methicillin-resistant Staphylococcus aureus COL PBP2a at 10 uM by competitive assay; conditions: Staphylococcus aureus subsp. aureus COL
# T2 sequence (whole entry): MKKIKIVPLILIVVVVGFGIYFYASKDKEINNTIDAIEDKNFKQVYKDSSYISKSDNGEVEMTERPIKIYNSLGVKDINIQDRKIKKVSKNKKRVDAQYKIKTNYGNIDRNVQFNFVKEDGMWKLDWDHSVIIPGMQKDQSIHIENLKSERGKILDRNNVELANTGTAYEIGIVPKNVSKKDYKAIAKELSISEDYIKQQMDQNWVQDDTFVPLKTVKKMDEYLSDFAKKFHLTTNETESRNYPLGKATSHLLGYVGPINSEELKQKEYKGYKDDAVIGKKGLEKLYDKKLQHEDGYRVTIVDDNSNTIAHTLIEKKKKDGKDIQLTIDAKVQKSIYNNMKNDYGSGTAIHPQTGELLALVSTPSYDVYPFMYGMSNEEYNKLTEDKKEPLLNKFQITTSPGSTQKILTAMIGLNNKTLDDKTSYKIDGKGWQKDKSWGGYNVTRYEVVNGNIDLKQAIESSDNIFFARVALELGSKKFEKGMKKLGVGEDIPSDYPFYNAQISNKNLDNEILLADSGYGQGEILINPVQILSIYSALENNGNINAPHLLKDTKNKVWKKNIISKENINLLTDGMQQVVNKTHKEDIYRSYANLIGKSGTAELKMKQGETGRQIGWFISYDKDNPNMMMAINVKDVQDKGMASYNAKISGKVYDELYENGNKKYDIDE
# Outline: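 Purified soluble PBP 2A (mecA expressed in E. coli, 97% pure) at 0.8 µM, preincubated with drug 30 min at 30°C. Then 20 µM Bocillin FL added for 10 min at 37°C, quenched with SDS-PAGE buffer and boiled. Drug range 0.5–20 µM; for IC50, BPR 0.5–200 µM or oxacillin 5–6,000 µM. Curve fitting.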
# Staphylococcus aureus [4] = experiment: Antimicrobial activity against methicillin-resistant Staphylococcus aureus E2125 assessed as concentration required for minimum inhibition of oxacillin-resistant subpopulation growth by Etest; assay type: functional; outline: as §1
# Staphylococcus aureus [5] = experiment: Antimicrobial activity against methicillin-resistant Staphylococcus aureus HAR22 assessed as concentration required for minimum inhibition of BRP-resistant subpopulation growth; assay type: functional; outline: as §1
# Staphylococcus aureus [6] = experiment: Antimicrobial activity against methicillin-resistant Staphylococcus aureus E2125 by Etest; assay type: functional; outline: as §1
# Staphylococcus aureus [7] = experiment: Antimicrobial activity against methicillin-resistant Staphylococcus aureus E2125 assessed as concentration required for bacterial subpopulation growth; assay type: functional; outline: as §1
# Staphylococcus aureus [8] = experiment: Displacement of benzyl-[14C]penicillin from Staphylococcus aureus PBP2 RU130 mutant by in vitro competitive assay; conditions: COL
# Outline: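 Membranes from PBP 2 insertional mutant RU130 (Tn551 in transpeptidase domain), late exponential phase, 150 µg protein, preincubated with increasing oxacillin or BPR 10 min at 30°C. Then labelled with 20 µg/ml benzyl[14C]penicillin 10 min at 37°C and stopped with excess unlabelled penicillin in SDS. SDS-PAGE with phosphor screen exposure for 2 weeks.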
# Staphylococcus aureus [9] = experiment: Antimicrobial activity against methicillin-resistant Staphylococcus aureus HDE288 by Etest; assay type: functional; outline: as §1
# Staphylococcus aureus [10] = experiment: Antimicrobial activity against methicillin-resistant Staphylococcus aureus HPV107 assessed as concentration required for bacterial subpopulation growth; assay type: functional; outline: as §1
# Staphylococcus aureus [11] = experiment: Antimicrobial activity against methicillin-resistant Staphylococcus aureus BK2464 by Etest; assay type: functional; outline: as §1
# Staphylococcus aureus [12] = experiment: Antimicrobial activity against methicillin-resistant Staphylococcus aureus HDE288 assessed as concentration required for minimum inhibition of oxacillin-resistant subpopulation growth by Etest; assay type: functional; outline: as §1
# Staphylococcus aureus [13] = experiment: Antimicrobial activity against methicillin-resistant Staphylococcus aureus COL by Etest; assay type: functional; outline: as §1
# Staphylococcus aureus [14] = experiment: Antimicrobial activity against methicillin-resistant Staphylococcus aureus HAR22 assessed as concentration required for minimum inhibition of oxacillin-resistant subpopulation growth by Etest; assay type: functional; outline: as §1
# Staphylococcus aureus [15] = experiment: Antimicrobial activity against methicillin-resistant Staphylococcus aureus USA300 assessed as concentration required for bacterial subpopulation growth; assay type: functional; outline: as §1
# Staphylococcus aureus [16] = experiment: Antimicrobial activity against methicillin-resistant Staphylococcus aureus HPV107 by Etest; assay type: functional; outline: as §1
# Staphylococcus aureus [17] = experiment: Antimicrobial activity against vancomycin-intermediate Staphylococcus aureus Mu50 by Etest; assay type: functional
# Outline: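 Etest and population analysis: overnight cultures plated on TSA with increasing vancomycin, oxacillin or BPR, CFU counted after 48 h at 37°C. For VRSA strains, vancomycin plates also run with constant 1 µg/ml BPR. Vancomycin Etest read after overnight 37°C incubation on TSA with or without 1 µg/ml BPR.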
# Staphylococcus aureus [18] = experiment: Antimicrobial activity against methicillin-resistant Staphylococcus aureus HU25 assessed as concentration required for bacterial subpopulation growth; assay type: functional; outline: as §1
# Staphylococcus aureus [19] = experiment: Antimicrobial activity against methicillin-resistant Staphylococcus aureus BK2464 assessed as concentration required for minimum inhibition of BRP-resistant subpopulation growth by Etest; assay type: functional; outline: as §1
# Staphylococcus aureus [20] = experiment: Antimicrobial activity against methicillin-resistant Staphylococcus aureus HDE288 assessed as concentration required for minimum inhibition of BRP-resistant subpopulation growth by Etest; assay type: functional; outline: as §1
smiles,measurement,setting,value
Nc1nc(/C(=N/O)C(=O)N[C@@H]2C(=O)N3C(C(=O)O)=C(/C=C4\CCN([C@@H]5CCNC5)C4=O)CS[C@H]23)ns1 [CEFTOBIPROLE],Activity,Staphylococcus aureus [1],1.5 µg/mL
same,Activity,[2],Active
same,inhibition,[3],66%
same,Activity,Staphylococcus aureus [4],0.8 µg/mL
same,Activity,Staphylococcus aureus [5],3 µg/mL
same,MIC,Staphylococcus aureus [6],0.8 µg/mL
same,Activity,Staphylococcus aureus [7],6 µg/mL
same,Activity,Staphylococcus aureus [8],Active
same,MIC,Staphylococcus aureus [9],0.8 µg/mL
same,Activity,Staphylococcus aureus [10],3 µg/mL
same,MIC,Staphylococcus aureus [11],1.5 µg/mL
same,Activity,Staphylococcus aureus [12],1.5 µg/mL
same,MIC,Staphylococcus aureus [13],3 µg/mL
same,Activity,Staphylococcus aureus [14],0.8 µg/mL
same,Activity,Staphylococcus aureus [15],1.5 µg/mL
same,MIC,Staphylococcus aureus [16],0.8 µg/mL
same,MIC,Staphylococcus aureus [17],3 µg/mL
same,Activity,Staphylococcus aureus [18],3 µg/mL
same,Activity,Staphylococcus aureus [19],3 µg/mL
same,Activity,Staphylococcus aureus [20],1.5 µg/mL

# Source: ChEMBL document CHEMBL1275462 (Antimicrob Agents Chemother, 2008)
